Sampled rows, rich in hits. Any-hit rate of the full collection: about 1.8%.
HKDC1 inh: HKDC1 (human) hexokinase inhibition; Q2TB90; recombinant HKDC1, G6PDH/diaphorase resazurin coupled fluorescence; inhibition, % at 20 µM; 0.16% of 340,000 active;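 active means inhibition above about 35% when tested at 20 µM, limit read from the data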;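 further: plate controls were DMSO wells with enzyme for no effect and DMSO wells lacking enzyme for full effect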
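Material: recombinant HKDC1 hexokinase; Amount: HKDC1 at 5 µg/mL; Medium: Tris pH 8.0 buffer with MgCl2, Tween-20, BSA, BME; Schedule: 90 min reaction incubation at room temperature, dark; Technique: coupled resazurin fluorescence, excitation 525 nm, emission 613 nm.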
A1 inh: inhibitors of the anti-apoptotic protein A1, read as caspase activation; MEF A1-2A-BIM cells, Caspase-Glo 3/7 luminescence, 3 h; percent of clofoctol response, vehicle zero; caspase activation, % (no concentration beside the values); 0.066% of 330,000 active; AID 2462;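 active means over half of replicate activation scores above 10%, or exactly half above 10 with the replicate mean above 10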
HDAC3 inhib: inhibitors of human histone deacetylase 3; recombinant HDAC3, fluorogenic peptide/trypsin coupled, fluorescence; inhibition, % at 8.3 µM; 0.15% of 320,000 active; AID 2718; in the data active means inhibition above about 26%, passing the limit was not always enough
LANA-H2B inh: blocks KSHV LANA binding to histone H2A/H2B | cell-free LANA-H2A/H2B peptide, fluorescence polarization | AID 2629 | inhibition, % (no concentration beside the values) | 0.6% of 320,000 active; in the data active means inhibition mostly above about 10%, no sharp cut-off; inactive means mostly below about 6.7%
ATG4B inhibitor: blocks human ATG4B protease cleavage of LC3 substrate; ATG4B cleavage of LC3-PLA2, NBD-HPC fluorescence, 1 h; inhibition, % at 8.33 µM; 0.51% of 340,000 active; AID 504462; in the data active means inhibition above about 40%
Target sequence (Q9Y4P1 whole entry, looked up): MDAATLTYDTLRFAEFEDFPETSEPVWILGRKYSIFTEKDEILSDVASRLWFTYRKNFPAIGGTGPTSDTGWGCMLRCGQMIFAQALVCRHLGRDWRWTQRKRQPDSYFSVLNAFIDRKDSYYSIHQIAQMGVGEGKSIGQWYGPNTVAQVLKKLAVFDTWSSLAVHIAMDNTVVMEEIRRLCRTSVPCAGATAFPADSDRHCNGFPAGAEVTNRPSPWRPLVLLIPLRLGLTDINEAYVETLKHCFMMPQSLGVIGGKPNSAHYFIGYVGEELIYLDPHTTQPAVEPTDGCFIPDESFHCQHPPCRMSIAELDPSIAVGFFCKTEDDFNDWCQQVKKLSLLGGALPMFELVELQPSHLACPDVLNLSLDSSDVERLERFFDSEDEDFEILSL
AI-2 QS modul: Vibrio harveyi AI-2 quorum sensing modulation. activity change, % at 7.5 µM. Vibrio harveyi JMH597 AI-2 luminescence/OD600 ratio, 9 h; hits give low values; strain lacks LuxN and CqsS sensors; 0 = neutral-control median. AID 2094. 0.4% of 300,000 active; in the data active means activity change below about -75%, passing the limit was not always enough;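 further: luminescence divided by OD600 gain over 9 h not by final OD600 alone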
JMH597 growth rt: retest: blocks Vibrio harveyi JMH597 growth; shares compounds with AI-2 QS modul; OD600 absorbance, 9 h; lacks LuxN and CqsS sensors; growth inhibition, % at 7.5 µM; 1% of 750 active;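 active means every replicate shows growth inhibition above 50%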
BB721 lum counter: retest counter-screen: BB721 constitutive quorum sensing luminescence decrease. shares compounds with AI-2 QS modul. Vibrio harveyi BB721 luminescence, 9 h. inhibition, % at 7.5 µM. 95% of 750 active;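 active means inhibition above about 80% in every replicate, not just on average, limit read from the data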
BB721 growth rt: retest: blocks Vibrio harveyi BB721 growth | shares compounds with AI-2 QS modul | OD600 absorbance, 9 h | growth inhibition, % at 7.5 µM | 3% of 750 active;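 active means every replicate shows growth inhibition above 50%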
AI-2 QS JMH597: Vibrio harveyi AI-2 signaling luminescence modulation – JMH597 strain, confirmation | 97% of 750 active | AID 2736 | inhibition, % at 7.5 µM | shares compounds with AI-2 QS modul | Vibrio harveyi JMH597 AI-2 quorum sensing luminescence, 9 h; luxN and CqsS knockout, AI-2 only;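 active means every replicate shows more than 75% inhibition of signal versus neutral control wells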
Starred values were filed as active, the others as inactive.

`Cc1cc(=O)oc2cc(NC(=O)CN3C(=O)NC(C)(c4ccccc4)C3=O)ccc12` (stereo not given) gave HKDC1 inh -5, A1 inh 0, HDAC3 inhib -41, LANA-H2B inh 2, ATG4B inhibitor -9, AI-2 QS modul -84*, JMH597 growth rt 6, BB721 lum counter 86*, BB721 growth rt -1 and AI-2 QS JMH597 91*.
Cc1ccccc1Cn1nnc(C(=O)Nc2ccc3c(c2)OCCO3)c1N was read as HKDC1 inh -3, A1 inh -2, HDAC3 inhib 1, LANA-H2B inh -1, ATG4B inhibitor 8 and AI-2 QS modul -6.
`COC(=O)C1CCN(S(=O)(=O)c2ccc(Br)s2)CC1` gave HKDC1 inh -3 and ATG4B inhibitor -9.
CC1(C)CC(=O)C=C(Nc2cc(-c3ccccc3)[nH]n2)C1 was read as HKDC1 inh -6, A1 inh 0, HDAC3 inhib 8, LANA-H2B inh -2, ATG4B inhibitor -4, AI-2 QS modul -79*, JMH597 growth rt 0, BB721 lum counter 90*, BB721 growth rt -12 and AI-2 QS JMH597 94*.
For NC(=S)NN=C(c1ccc(F)cc1)C1CC1 the results were HKDC1 inh -7 and ATG4B inhibitor 1.
Screening COc1ccc(CCNC(=O)C2CCN(S(=O)(=O)c3cccs3)CC2)cc1OC returned HKDC1 inh -1, A1 inh 1, HDAC3 inhib -6, LANA-H2B inh -70, ATG4B inhibitor -9 and AI-2 QS modul 16.
`Cc1ccc(O)c(CNc2ccc(S(=O)(=O)Nc3nccs3)cc2)c1` gave HKDC1 inh 5, A1 inh 1, LANA-H2B inh -6, ATG4B inhibitor -2, AI-2 QS modul -89*, JMH597 growth rt 19, BB721 lum counter 93*, BB721 growth rt 28 and AI-2 QS JMH597 95*.
`CCCCn1c(SCC(=O)Nc2cc(C)on2)nc2ccsc2c1=O` gave HKDC1 inh -10, A1 inh 0, HDAC3 inhib 2, LANA-H2B inh -1, ATG4B inhibitor -13 and AI-2 QS modul 7.
For O=C(/C=C/c1ccccc1)NNc1ccc(Cl)cc1 the results were HKDC1 inh -10, A1 inh 0, HDAC3 inhib 3, LANA-H2B inh 9, ATG4B inhibitor 7, AI-2 QS modul -97*, JMH597 growth rt 32, BB721 lum counter 100*, BB721 growth rt inconclusive and AI-2 QS JMH597 100*.
For O=C(/C=C/c1ccccc1Cl)NCc1cccs1 the results were HKDC1 inh -6, A1 inh -1, HDAC3 inhib 1, LANA-H2B inh 1, ATG4B inhibitor 11, AI-2 QS modul -93*, JMH597 growth rt 14, BB721 lum counter 97*, BB721 growth rt 1 and AI-2 QS JMH597 98*.
COc1ccc(NC(=O)CN(C)C(C)C(=O)N2CCCCC2)cc1 (stereo not given) was read as HKDC1 inh 8, A1 inh -1, HDAC3 inhib -6, LANA-H2B inh 6, ATG4B inhibitor -6 and AI-2 QS modul 17.
`c1ccc(OCc2nc(-c3cccs3)no2)cc1` gave HKDC1 inh -3, A1 inh -2, HDAC3 inhib 2, LANA-H2B inh -2, ATG4B inhibitor -5, AI-2 QS modul -84*, JMH597 growth rt 24, BB721 lum counter 96*, BB721 growth rt 11 and AI-2 QS JMH597 97*.
`COc1ccc(CN2CCSCC2)c(C)c1C` gave HKDC1 inh -11, A1 inh 0, HDAC3 inhib -6, LANA-H2B inh -5, ATG4B inhibitor -1 and AI-2 QS modul 31.
`S=C(NCc1cccnc1)Nc1ccc(Oc2ccccc2)cc1` gave HKDC1 inh -3, A1 inh 0, HDAC3 inhib -4, LANA-H2B inh -49, ATG4B inhibitor 5 and AI-2 QS modul -4.
`COc1cc(OC)c(OC)cc1CNC(=O)c1cccc(S(=O)(=O)N2CCc3ccccc3C2)c1` gave HKDC1 inh 1 and ATG4B inhibitor -9.
CCOC(=O)Oc1ccc2c(=O)c(Oc3cccc(C)c3)coc2c1 was read as HKDC1 inh -2, A1 inh 0, HDAC3 inhib 10, LANA-H2B inh -5, ATG4B inhibitor 15, AI-2 QS modul -85*, JMH597 growth rt 75*, BB721 lum counter 97*, BB721 growth rt inconclusive and AI-2 QS JMH597 97*.
O=S(=O)(N/N=C\C=C\c1ccccc1)c1ccc(Cl)cc1 was read as HKDC1 inh 11, A1 inh 0, HDAC3 inhib 3, LANA-H2B inh 1, ATG4B inhibitor 13, AI-2 QS modul -94*, JMH597 growth rt 41, BB721 lum counter 99*, BB721 growth rt 27 and AI-2 QS JMH597 100*.
CC1(c2ccc(Cl)cc2)NC(=O)N(CC(=O)Nc2ccc(F)cc2)C1=O (stereo not given) was read as HKDC1 inh -3, A1 inh -1, HDAC3 inhib 10, LANA-H2B inh -8, ATG4B inhibitor 2, AI-2 QS modul -78*, JMH597 growth rt -12, BB721 lum counter 86*, BB721 growth rt -15 and AI-2 QS JMH597 89*.
CC1=CC(C)(C)NC(=S)N1CCO was read as HKDC1 inh 5 and ATG4B inhibitor 5.
`O=C(CNC(=O)c1ccco1)Nc1ccc(S(=O)(=O)N2CCCC2)cc1` gave HKDC1 inh -5, A1 inh 1, HDAC3 inhib 2, LANA-H2B inh 4, ATG4B inhibitor 1, AI-2 QS modul -94*, JMH597 growth rt 23, BB721 lum counter 98*, BB721 growth rt -156 and AI-2 QS JMH597 99*.
CC(=O)NC1CCC(OC(=O)Nc2ccccc2)CC1 (stereo not given) was read as HKDC1 inh -2 and ATG4B inhibitor -1.
